Measured values taken from PMC9884086 (Journal of Medicinal Chemistry, 2023).

Columns and labels:
Human PDE10A2 = Human PDE10A2 (Homo sapiens, UniProt Q9Y233); experiment: PDE10A fluorescence polarization; assay type: biochemical
Weight gain in rats = assay type: in vivo; details: data not shown
Iks = Iks (Homo sapiens, UniProt P51787); experiment: Ion channel profile, Iks; assay type: cell-based
[1] = tested on: MK-801-induced locomotor activity in rats; experiment: MK-801-induced psychomotor; assay type: in vivo; details: MK-801 model, striatal occupancy derived from plasma exposures
Passive permeability = assay type: in vitro ADME; details: not told
[2] = tested on: Chinese hamster ovary cells; experiment: Assay for chromosomal aberrations; assay type: cell-based
[3] = tested on: novel objection recognition in rats; experiment: Novel objection recognition assay; assay type: in vivo; details: for novel objection recognition: rats, vs vehicle, p <0.05
Method in brief: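 Rats dosed orally with test compound; donepezil 0.56 mg/kg as reference. Plasma was taken 1 h post dose at the end of the behavioral study (n = 4/group). Striatal PDE10A occupancy was derived from these end-of-study plasma exposures. Significance was tested against vehicle.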

PDE10A = biological target: T1, PDE10A (Rattus norvegicus, UniProt Q9QYJ6); experiment: In vivo PDE10A enzyme occupancy in rat striatum with [3H]MK-8193; design: species or system Wistar–Hannover rats
T1 sequence (Q9QYJ6 1-794): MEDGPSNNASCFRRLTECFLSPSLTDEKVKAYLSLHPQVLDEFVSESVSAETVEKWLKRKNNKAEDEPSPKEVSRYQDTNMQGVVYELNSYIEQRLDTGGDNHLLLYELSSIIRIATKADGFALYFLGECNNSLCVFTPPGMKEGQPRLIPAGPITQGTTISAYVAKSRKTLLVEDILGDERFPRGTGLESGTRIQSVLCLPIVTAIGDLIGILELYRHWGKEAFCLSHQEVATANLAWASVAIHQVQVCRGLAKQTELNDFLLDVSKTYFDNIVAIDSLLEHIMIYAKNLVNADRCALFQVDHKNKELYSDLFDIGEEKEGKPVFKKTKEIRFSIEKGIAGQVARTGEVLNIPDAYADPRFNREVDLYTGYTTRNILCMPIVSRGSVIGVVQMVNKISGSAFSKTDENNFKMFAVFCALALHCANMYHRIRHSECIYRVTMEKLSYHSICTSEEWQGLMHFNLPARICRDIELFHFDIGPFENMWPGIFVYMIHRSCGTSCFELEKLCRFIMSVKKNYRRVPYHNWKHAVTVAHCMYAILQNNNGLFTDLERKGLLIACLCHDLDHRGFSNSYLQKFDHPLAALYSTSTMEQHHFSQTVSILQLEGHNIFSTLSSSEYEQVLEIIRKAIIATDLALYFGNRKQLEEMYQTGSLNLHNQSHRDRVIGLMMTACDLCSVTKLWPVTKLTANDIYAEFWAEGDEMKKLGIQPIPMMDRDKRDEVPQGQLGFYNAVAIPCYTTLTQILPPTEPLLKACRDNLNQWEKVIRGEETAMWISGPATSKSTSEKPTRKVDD

[4] = tested on: other PDE enzyme families (PDE1–PDE11); experiment: PDE selectivity over the other PDE enzyme families; assay type: biochemical; details: tables 1 and 2; over other PDEs
catalepsy in the rats = experiment: Catalepsy in rats; assay type: in vivo; details: compared with atypical antipsychotics, data not shown
[5] = tested on: acute episode of schizophrenia; details: patients experiencing an acute episode of schizophrenia; cited from earlier work
5-strain Ames test = experiment: Microbial mutagenesis assay; assay type: cell-based
[6] = biological target: full length human PDE10A2 (Homo sapiens, UniProt Q9Y233); experiment: Surface plasmon resonance binding kinetics; details: SPR
[7] = tested on: circulating levels of prolactin; experiment: Circulating prolactin in rats; assay type: in vivo; details: data not shown

Chain of Human PDE10A2 (Q9Y233 267-1055): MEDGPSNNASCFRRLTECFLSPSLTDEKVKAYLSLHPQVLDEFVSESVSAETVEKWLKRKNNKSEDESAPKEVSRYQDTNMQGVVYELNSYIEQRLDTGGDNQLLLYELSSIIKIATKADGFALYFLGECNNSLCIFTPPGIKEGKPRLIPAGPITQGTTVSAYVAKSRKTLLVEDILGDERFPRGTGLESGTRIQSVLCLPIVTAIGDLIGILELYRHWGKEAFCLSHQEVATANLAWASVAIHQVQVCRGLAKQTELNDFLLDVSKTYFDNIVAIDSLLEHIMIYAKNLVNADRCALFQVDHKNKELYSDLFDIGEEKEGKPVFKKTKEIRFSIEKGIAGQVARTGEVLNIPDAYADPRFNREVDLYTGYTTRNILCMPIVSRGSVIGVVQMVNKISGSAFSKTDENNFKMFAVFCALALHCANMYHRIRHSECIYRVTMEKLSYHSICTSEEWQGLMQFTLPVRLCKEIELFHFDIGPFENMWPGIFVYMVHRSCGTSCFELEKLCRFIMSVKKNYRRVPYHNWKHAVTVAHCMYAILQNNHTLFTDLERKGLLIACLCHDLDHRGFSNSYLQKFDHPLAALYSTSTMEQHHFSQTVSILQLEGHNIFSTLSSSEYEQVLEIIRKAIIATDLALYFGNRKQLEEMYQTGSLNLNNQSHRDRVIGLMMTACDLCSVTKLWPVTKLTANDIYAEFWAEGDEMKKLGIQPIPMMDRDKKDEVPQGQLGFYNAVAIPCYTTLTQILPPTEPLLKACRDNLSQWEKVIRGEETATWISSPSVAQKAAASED
Chain of full length human PDE10A2 (Q9Y233 715-1055): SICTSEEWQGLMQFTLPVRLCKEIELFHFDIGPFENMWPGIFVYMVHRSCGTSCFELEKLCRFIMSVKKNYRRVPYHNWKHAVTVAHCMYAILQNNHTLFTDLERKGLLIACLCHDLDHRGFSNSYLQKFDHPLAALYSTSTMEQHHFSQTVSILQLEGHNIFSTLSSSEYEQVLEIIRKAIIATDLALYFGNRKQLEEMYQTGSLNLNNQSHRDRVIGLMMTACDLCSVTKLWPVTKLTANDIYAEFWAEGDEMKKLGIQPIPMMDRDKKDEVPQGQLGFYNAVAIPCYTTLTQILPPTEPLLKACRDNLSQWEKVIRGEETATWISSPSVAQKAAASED
Chain of Iks (P51787 whole entry): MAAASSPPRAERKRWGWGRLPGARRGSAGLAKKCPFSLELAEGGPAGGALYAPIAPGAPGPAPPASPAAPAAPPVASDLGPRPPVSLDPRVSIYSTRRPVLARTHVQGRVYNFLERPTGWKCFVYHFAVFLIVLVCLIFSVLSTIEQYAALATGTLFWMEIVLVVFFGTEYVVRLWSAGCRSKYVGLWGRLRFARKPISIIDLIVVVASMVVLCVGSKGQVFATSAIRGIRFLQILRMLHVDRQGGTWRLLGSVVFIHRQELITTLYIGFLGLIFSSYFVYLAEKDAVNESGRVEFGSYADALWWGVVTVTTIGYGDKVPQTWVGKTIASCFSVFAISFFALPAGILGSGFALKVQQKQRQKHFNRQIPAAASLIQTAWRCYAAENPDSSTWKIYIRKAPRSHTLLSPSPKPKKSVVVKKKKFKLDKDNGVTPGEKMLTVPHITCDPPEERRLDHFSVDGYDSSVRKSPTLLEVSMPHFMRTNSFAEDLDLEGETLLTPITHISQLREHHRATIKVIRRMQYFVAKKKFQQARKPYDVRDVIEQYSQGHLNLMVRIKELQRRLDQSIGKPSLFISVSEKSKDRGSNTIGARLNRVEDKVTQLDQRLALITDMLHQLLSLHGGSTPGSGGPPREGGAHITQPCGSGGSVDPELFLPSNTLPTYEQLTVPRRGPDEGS

Cc1c(Cl)nc(C2CC2)nc1Cl [Compound 1]
LBE (ligand binding efficiency) (Human PDE10A2): 0.57

Cc1ccc([C@H]2C[C@@H]2COc2cc(NCc3nnc(C)s3)nc(C)n2)nc1 [Compound 18, 2-Methyl-N-((5-methyl-1,3,4-thiadiazol-2-yl)methyl)-6-(((1S,2S)-2-(5-methylpyridin-2-yl)cyclopropyl)methoxy)pyrimidin-4-amine]
weight gain (Weight gain in rats): reduced weight gain | IC50 (Iks): > 30000 nM | enzyme occupancy at which efficacy was observed (and above) [1]: approximately 25% | Papp (Passive permeability): 35.4 to 42.6 ×10⁻⁶ cm/s | chromosomal aberrations in Chinese hamster ovary cells [2]: negative | LBE (ligand binding efficiency) (Human PDE10A2): 0.54 | LLE (ligand-lipophilicity efficiency) (Human PDE10A2): 7.8 | enzyme occupancy at which significant effects were achieved (and above) ([3]; novel objection recognition, striatal occupancy derived from plasma exposures): approximately 29% | novel objection recognition ([3]; 0.16 and 0.25 mg/kg PO): efficacious | novel objection recognition ([3]; 0.16 and 0.25 mg/kg PO, listed as MK-8189 (18)): significantly improved recognition | EC50 (PDE10A): 52 nM | maximal enzyme occupancy in the rat striatum (PDE10A; PO, higher plasma concentrations): full enzyme occupancy | PDE selectivity [4]: > 500,000 | therapeutic window between antipsychotic-like effects and catalepsy (catalepsy in the rats): larger therapeutic window | antipsychotic efficacy, initial proof of concept [5]: evidence for antipsychotic efficacy | microbial mutagenesis (5-strain Ames test) (5-strain Ames test): negative | on-rate [6]: ~8.0 × 10^7 M^–1·s^–1 | reversibility of binding [6]: completely reversible | in vitro half-life on the enzyme ([6]; 25 °C): ~6.7 min | effect on circulating levels of prolactin [7]: lack of effect

COc1cc2c(cc1OC)C(=O)C(CC1CCN(Cc3ccccc3)CC1)C2 (stereo not shown) [donepezil, reference compound]
novel objection recognition ([3]; positive control 0.56 mg/kg): significantly improved recognition
